Usually IC50 stands for the concentration that inhibits the measured activity by half.

Assay [1] relates to U2OS. Briefly: Cytotoxicity against human U2OS cells assessed as cell viability by MTT assay. Format: functional, cell-based. The procedure, abridged: (§1)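 RD2, RH30 and U2OS sarcoma cells were seeded at 3000 cells/well and incubated 24 h at 37 °C. Compounds were then added in triplicate at 0.1–10 or 0.1–20 μM in the presence of 10% FBS, from 20 mM DMSO stocks. IC50 was obtained by curve fitting.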
A general note: Formazan colour is commonly taken as a measure of viable cells.

Assay [2] deals with SJRH30. Briefly: Effect on total STAT3 expression in human Rh30 cells at 0.5 to 2.5 uM after 16 hrs by Western blot analysis. Format: functional, cell-based. The method, boiled down: (§2)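 RH30 cells at 60–80% confluence in 10% FBS were treated with compound or DMSO for 16 h. Whole-cell extracts were made in cold RIPA buffer with protease and phosphatase inhibitor cocktails. Extracts were run on SDS-PAGE and transferred to PVDF. Blots were probed for P-STAT3 (Tyr705) and total STAT3 with primary antibody 1:1,000 and HRP secondary 1:10000, then detected by ECL.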

Assay [3] can be described thus: Cytotoxicity against human Rh30 cells assessed as cell viability by MTT assay. It is filed as functional, cell-based. The following applies: SJRH30. The method, boiled down:
as §1

Assay [4] has as its target Signal transducer and activator of transcription 3 (Homo sapiens) (UniProt P40763). Briefly: Inhibition of IL6-induced STAT3 Y705 phosphorylation in human MCF7 cells at 0.5 to 2.5 uM incubated for 5 hrs prior to IL6 induction measured after 30 mins by Western blot analysis. Format: cell-based. The procedure, abridged:
(§3)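 MCF-7 cells, which lack persistent P-STAT3, were allowed to adhere overnight and then serum-starved overnight. They were left untreated or pretreated with compound or DMSO for 5 h, then stimulated with IL-6 at 25 ng/mL. Cells were harvested 30 min later and probed for P-STAT3 (Tyr705) and STAT3 by Western blot using RIPA lysates and ECL.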
On the technique in general: In western blotting, separated proteins are transferred to a membrane and probed.

For assay [5] the target is unchanged. Briefly: Inhibition of constitutive STAT3 Y705 phosphorylation in human Rh30 cells after 16 hrs by Western blot analysis. It is filed as cell-based. The procedure, abridged:
as §2

Assay [6] in a line: Cytotoxicity against human RD2 cells assessed as cell viability by MTT assay. It is filed as functional, cell-based. The procedure, abridged:
as §1

The subject of assay [7] is PANC-1. Description: Cytotoxicity against human PANC1 cells assessed as cell viability after 72 hrs by MTT assay. It is filed as functional, cell-based. The following applies: PANC-1, 72 h.
Assay [8] relates to SK-BR-3. Description: Cytotoxicity against human SKBR3 cells assessed as cell viability after 72 hrs by MTT assay. Format: functional, cell-based. The note with it: SK-BR-3, 72 h.
Assay [9] in a line: Cytotoxicity against human U373 cells assessed as cell viability after 72 hrs by MTT assay. Format: functional, cell-based, U-373MG ATCC. The following applies: U373 MG.
Assay [10] concerns MDA-MB-231. Briefly: Cytotoxicity against human MDA-MB-231 cells assessed as cell viability after 72 hrs by MTT assay. Format: functional, cell-based. The note with it: MDA-MB-231, 72 h.
Assay [11] is described as follows: Cytotoxicity against human U87 cells assessed as cell viability after 72 hrs by MTT assay. Format: functional, cell-based, U-87MG ATCC. The note with it: U-87 MG.
The test system of assay [12] is MDA-MB-231. Description: Antitumor activity against human MDA-MB-231 cells xenografted in Harlan athymic nude mouse assessed as tumor growth inhibition at 5 mg/kg, ip measured for 21 days. The arrangement: dose 5 mg/kg. It is filed as functional, organism-based. The method, boiled down:
(§4)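 Female athymic nude mice, 6 weeks old, received 5 × 10^6 MDA-MB-231 cells subcutaneously in the flank. After tumors developed, they were split into two groups of eight tumors each: DMSO vehicle control, or 5 mg/kg IP. The drug was formulated in Cremaphor, DMSO and 5% dextrose. Tumor L and W were measured by caliper every other day. Volume = 0.5236 × L × W2. Treatment lasted 21 days.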
Background: In xenograft studies the graft and the host belong to different species.

Assay [13] deals with Signal transducer and activator of transcription 3 (Homo sapiens) (UniProt P40763). Briefly: Inhibition of IL6-induced STAT3 Y705 phosphorylation in human MCF7 cells at 0.25 to 1 uM incubated for 5 hrs prior to IL6 induction measured after 30 mins by Western blot analysis. It is filed as cell-based. The method, boiled down: as §3
Signal transducer and activator of transcription 3 (Homo sapiens), sequence (P40763 whole entry): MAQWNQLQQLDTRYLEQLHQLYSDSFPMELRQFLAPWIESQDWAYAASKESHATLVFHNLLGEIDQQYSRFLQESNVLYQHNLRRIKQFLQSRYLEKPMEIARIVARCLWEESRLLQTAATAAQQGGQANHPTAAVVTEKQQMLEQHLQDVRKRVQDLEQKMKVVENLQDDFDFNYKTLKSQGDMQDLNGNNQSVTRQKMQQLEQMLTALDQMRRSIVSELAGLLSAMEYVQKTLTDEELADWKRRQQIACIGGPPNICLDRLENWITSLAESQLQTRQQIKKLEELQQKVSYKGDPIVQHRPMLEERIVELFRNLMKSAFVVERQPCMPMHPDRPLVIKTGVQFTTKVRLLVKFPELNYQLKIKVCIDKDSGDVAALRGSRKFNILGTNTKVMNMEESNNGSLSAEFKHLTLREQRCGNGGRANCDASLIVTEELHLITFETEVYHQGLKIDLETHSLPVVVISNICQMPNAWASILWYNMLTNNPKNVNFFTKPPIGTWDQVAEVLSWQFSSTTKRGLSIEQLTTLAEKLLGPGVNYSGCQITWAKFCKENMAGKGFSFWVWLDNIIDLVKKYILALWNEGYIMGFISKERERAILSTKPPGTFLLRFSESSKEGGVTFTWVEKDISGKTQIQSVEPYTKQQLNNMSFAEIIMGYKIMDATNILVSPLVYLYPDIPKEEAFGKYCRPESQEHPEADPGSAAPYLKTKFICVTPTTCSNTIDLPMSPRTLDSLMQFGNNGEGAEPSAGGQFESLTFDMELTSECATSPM
In assay [14] the test system is MDA-MB-231. Briefly: Antitumor activity against human MDA-MB-231 cells xenografted in Harlan athymic nude mouse assessed as decrease in tumor size at 5 mg/kg, ip measured for 21 days. Format: functional, organism-based. Set-up: dose 5 mg/kg. The method, boiled down:
as §4

Assay [15] deals with Signal transducer and activator of transcription 3 (Homo sapiens) (UniProt P40763). Description: Inhibition of constitutive STAT3 Y705 phosphorylation in human EW8 cells assessed as appearance of cleaved caspase 3 at 0.5 to 1 uM after 8 hrs by Western blot analysis. Format: cell-based. The method, boiled down: (§5)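 EW8 Ewing's sarcoma cells were treated with 0.5–1 μM compound or DMSO for 8 h, in 10% FBS at 60–80% confluence. Whole-cell RIPA lysates were analyzed by SDS-PAGE and PVDF Western blot, with primary antibody 1:1,000, HRP secondary 1:10000 and ECL detection. Blots were probed for P-STAT3, total STAT3, phosphorylated ERK1/2 and cleaved caspase 3.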

The target of assay [16] is Mitogen-activated protein kinase; ERK1/ERK2 (Homo sapiens) (UniProt P27361+P28482). Briefly: Inhibition of ERK1/2 phosphorylation in human EW8 cells at 0.5 to 1 uM after 8 hrs by Western blot analysis. Format: cell-based. The procedure, abridged: as §5
Mitogen-activated protein kinase; ERK1/ERK2 (Homo sapiens), sequence (P27361 whole entry, looked up): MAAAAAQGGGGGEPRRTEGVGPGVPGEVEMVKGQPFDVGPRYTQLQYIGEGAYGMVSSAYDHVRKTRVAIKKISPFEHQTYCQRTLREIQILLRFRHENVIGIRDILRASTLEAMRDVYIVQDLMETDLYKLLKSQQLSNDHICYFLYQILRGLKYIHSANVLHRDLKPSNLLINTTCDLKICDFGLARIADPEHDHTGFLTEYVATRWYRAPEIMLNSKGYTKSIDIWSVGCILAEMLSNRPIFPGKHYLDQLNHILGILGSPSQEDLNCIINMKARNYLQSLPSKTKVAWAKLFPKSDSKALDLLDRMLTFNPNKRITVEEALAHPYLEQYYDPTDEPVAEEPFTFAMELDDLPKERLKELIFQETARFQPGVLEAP
Mitogen-activated protein kinase; ERK1/ERK2 (Homo sapiens), sequence (P28482 whole entry, looked up): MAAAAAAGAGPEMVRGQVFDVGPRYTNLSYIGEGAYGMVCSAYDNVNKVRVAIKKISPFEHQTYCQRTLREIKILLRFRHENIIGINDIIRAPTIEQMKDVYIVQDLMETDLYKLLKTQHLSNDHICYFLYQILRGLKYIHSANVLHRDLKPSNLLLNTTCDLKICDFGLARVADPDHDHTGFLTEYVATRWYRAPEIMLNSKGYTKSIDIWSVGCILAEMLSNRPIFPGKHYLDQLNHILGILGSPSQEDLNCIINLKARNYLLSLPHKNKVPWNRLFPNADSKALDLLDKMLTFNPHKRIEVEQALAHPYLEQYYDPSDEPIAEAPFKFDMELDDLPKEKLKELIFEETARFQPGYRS
The subject of assay [17] is EW8. Description: Effect on total STAT3 expression in human EW8 cells at 0.5 to 1 uM after 8 hrs by Western blot analysis. It is filed as functional, cell-based. The procedure, abridged: as §5
Assay [18] deals with Signal transducer and activator of transcription 3 (Homo sapiens) (UniProt P40763). Description: Inhibition of IL6-induced STAT3 Y705 phosphorylation in human DAOY cells at 1 to 5 uM incubated for 2 hrs prior to IL6 induction measured after 30 mins by Western blot analysis. Format: cell-based. The procedure, abridged: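 DAOY medulloblastoma cells were allowed to adhere, then serum-starved overnight. They were left untreated or pretreated with 1–5 μM compound or DMSO for 2 h, then stimulated with IL-6. Cells were harvested 30 min after stimulation. P-STAT3 (Tyr705) and STAT3 were detected by Western blot from RIPA lysates, with ECL detection.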

For assay [19] the target is unchanged. Briefly: Inhibition of constitutive STAT3 Y705 phosphorylation in human EW8 cells after 8 hrs by Western blot analysis. Format: cell-based. The method, boiled down: as §5
In assay [20] the target is T1, Signal transducer and activator of transcription 1-alpha/beta (Homo sapiens) (UniProt P42224).
T1 sequence (whole entry): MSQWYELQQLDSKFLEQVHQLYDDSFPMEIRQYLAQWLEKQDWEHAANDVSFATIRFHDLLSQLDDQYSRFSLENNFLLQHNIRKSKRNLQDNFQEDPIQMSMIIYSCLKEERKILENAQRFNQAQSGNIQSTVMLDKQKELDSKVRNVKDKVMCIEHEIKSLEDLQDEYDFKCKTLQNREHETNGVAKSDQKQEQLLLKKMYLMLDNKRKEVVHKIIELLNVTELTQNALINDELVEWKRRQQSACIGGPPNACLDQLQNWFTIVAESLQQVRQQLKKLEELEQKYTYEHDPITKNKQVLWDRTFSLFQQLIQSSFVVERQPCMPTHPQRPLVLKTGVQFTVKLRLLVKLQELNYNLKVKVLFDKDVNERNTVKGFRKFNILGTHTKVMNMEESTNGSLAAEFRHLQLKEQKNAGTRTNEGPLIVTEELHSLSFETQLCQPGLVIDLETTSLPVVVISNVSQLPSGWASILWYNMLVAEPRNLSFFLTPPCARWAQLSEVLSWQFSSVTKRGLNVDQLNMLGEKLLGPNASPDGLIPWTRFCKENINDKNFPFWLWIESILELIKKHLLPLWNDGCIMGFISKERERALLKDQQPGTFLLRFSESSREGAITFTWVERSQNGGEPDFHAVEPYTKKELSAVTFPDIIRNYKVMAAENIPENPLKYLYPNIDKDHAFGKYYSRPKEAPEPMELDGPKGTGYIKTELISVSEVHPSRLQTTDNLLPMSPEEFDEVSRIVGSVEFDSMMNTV
Briefly: Inhibition of IFN-gamma-induced STAT1 Y701 phosphorylation in human DAOY cells at 1 to 5 uM incubated for 2 hrs prior to IFN-gamma induction measured after 30 mins by Western blot analysis. Format: cell-based. The method, boiled down: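 DAOY cells were serum-starved overnight and left untreated or treated with 1–5 μM compound or DMSO for 2 h. They were then stimulated with IFN-γ at 50 ng/mL and harvested 30 min later. STAT1 phosphorylation was analyzed by Western blot from RIPA lysates, with ECL detection.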

The test system of assay [21] is SJRH30. Description: Effect on total STAT3 expression in human Rh30 cells at 0.25 to 1 uM after 16 hrs by Western blot analysis. Format: functional, cell-based. The procedure, abridged:
as §2

Activity calls are given as the source filed them. No cut-off for these calls is given here.

As to `O=C1C(Nc2ccc3ccccc3c2)=CC2=NS(=O)(=O)c3cccc1c32`, in assay [1], the IC50 stood at 2500 nM.

As to `O=C1C(Nc2ccc([N+](=O)[O-])cc2Cl)=CC2=NS(=O)(=O)c3cccc1c32`, the outcome in assay [2] was inactive. For the same compound, the IC50 in [3] was 1140 nM; in assay [6], 2560 nM; in assay [1], 1390 nM. The inhibition entry in assay [4] is “Active”. The inhibition result in assay [5] is “Dose-dependent effect”.

Take `NS(=O)(=O)c1cccc2c1C(=O)c1cccc(O)c1C2=O`: the IC50 in assay [7], in [8], in assay [9], in assay [10] and in [11] was 160 nM each time.

In the case of `O=C1C(Nc2ccccc2)=CC2=NS(=O)(=O)c3cccc1c32`, in assay [1], the IC50 came to 5000 nM.

As for `NS(=O)(=O)c1cccc2c1C(=O)C=C(Nc1cccnc1)C2=O`, the TGI entry in assay [12] was “Active”. In addition, the inhibition entry in assay [13], in assay [15] and in assay [18] was “Active” each time. Besides, the IC50 in assay [3] was found to be 550 nM; in [6], 1390 nM; in assay [1] it was 500 nM. The outcome in assay [14] was Active. For the same compound, the inhibition result in [5] and in [19] was “Dose-dependent effect” each time. The inhibition entry in assay [16] and in assay [20] was “inactive” each time. In addition, the result in assay [17] and in assay [21] was inactive.

On to `NS(=O)(=O)c1cccc2c1C(=O)C=C(Nc1ccccc1)C2=O`, for which, in [1], the half-maximal inhibitory concentration (IC50) is greater than 5000 nM.
